Test results reported in ChEMBL document CHEMBL1800057, “Discovery of dual inducible/neuronal nitric oxide synthase (iNOS/nNOS) inhibitor development candidate 4-((2-cyclobutyl-1H-imidazo[4,5-b]pyrazin-1-yl)methyl)-7,8-difluoroquinolin-2(1H)-one (KD7332) part 2: identification of a novel, potent, and selective series of benzimidazole-quinolinone …” (J Med Chem, 2010).

What was measured:
[1] = Volume of distribution at steady state in mouse at 3 mg/kg, iv and 10 mg/kg, po; type: ADME, organism-based; settings: in vivo, read-out: Vdss
[2] = Cmax in mouse at 3 mg/kg, iv and 10 mg/kg, po; type: ADME, organism-based; settings: in vivo
[3] = Half life in mouse at 10 mg/kg, po; type: ADME, organism-based; set-up: dose 10 mg/kg, route oral; settings: in vivo
[4] = target: Nitric oxide synthase, inducible (Homo sapiens, UniProt P35228); experiment: Inhibition of human iNOS expressed in HEK293 cells assessed as inhibition of nitric oxide production after 18 hrs using 2,3-diaminonaphthalene by fluorescence assay; type: cell-based
Nitric oxide synthase, inducible (Homo sapiens, UniProt P35228), sequence (P35228 whole entry): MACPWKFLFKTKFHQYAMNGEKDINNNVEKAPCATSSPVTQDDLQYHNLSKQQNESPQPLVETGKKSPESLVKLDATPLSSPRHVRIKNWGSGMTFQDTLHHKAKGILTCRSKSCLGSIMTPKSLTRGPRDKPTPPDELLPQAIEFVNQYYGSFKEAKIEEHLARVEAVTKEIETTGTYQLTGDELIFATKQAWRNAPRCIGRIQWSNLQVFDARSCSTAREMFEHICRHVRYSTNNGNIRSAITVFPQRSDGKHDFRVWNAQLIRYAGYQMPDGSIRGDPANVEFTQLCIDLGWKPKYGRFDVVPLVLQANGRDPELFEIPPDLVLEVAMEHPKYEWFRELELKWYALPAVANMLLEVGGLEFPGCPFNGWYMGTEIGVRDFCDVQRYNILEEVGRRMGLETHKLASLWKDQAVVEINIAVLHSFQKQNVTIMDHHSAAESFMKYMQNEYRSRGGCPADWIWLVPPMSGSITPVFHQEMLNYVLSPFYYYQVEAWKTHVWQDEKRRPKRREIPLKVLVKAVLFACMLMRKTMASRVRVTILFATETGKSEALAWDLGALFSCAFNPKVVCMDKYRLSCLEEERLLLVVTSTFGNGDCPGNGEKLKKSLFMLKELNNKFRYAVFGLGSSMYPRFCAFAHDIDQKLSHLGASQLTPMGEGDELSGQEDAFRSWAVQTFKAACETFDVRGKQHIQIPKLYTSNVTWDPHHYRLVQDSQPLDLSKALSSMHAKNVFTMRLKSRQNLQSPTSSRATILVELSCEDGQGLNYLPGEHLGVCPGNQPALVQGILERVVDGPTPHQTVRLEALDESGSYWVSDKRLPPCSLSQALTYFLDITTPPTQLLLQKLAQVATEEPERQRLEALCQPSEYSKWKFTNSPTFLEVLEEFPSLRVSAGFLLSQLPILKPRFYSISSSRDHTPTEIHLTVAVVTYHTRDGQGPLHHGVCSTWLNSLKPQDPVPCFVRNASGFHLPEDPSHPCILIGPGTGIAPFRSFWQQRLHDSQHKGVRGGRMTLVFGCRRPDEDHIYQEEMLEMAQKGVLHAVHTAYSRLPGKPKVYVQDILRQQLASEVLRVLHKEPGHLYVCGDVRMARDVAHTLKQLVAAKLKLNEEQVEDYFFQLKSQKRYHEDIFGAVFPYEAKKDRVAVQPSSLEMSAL
In short: (§1)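 HEK293 cells grown to ~70% confluence in DMEM/10% FBS with pen/strep, transiently transfected with 10 μg human or murine iNOS plasmid plus Fugene 6 for 4 h at 37 °C, 10% CO2. Cells replated at 5e5 cells/mL and dosed with compound at once; 1400W (100 μM final) as positive control. After 18 h, DAN (10 μg/mL final) in HCl (0.1 N final) added for 20 min at room temperature. Fluorescence read after NaOH (0.12 N final).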

Nitric oxide synthase 3 = target: T1, Nitric oxide synthase 3 (Homo sapiens, UniProt P29474); experiment: Inhibition of human eNOS expressed in HEK293 cells assessed as inhibition A23187 induced nitric oxide production incubated for 24 hrs measured after 18 hrs of […] challenge using 2,3-diaminonaphthalene by fluorescence assay; type: cell-based
T1 sequence (P29474 whole entry): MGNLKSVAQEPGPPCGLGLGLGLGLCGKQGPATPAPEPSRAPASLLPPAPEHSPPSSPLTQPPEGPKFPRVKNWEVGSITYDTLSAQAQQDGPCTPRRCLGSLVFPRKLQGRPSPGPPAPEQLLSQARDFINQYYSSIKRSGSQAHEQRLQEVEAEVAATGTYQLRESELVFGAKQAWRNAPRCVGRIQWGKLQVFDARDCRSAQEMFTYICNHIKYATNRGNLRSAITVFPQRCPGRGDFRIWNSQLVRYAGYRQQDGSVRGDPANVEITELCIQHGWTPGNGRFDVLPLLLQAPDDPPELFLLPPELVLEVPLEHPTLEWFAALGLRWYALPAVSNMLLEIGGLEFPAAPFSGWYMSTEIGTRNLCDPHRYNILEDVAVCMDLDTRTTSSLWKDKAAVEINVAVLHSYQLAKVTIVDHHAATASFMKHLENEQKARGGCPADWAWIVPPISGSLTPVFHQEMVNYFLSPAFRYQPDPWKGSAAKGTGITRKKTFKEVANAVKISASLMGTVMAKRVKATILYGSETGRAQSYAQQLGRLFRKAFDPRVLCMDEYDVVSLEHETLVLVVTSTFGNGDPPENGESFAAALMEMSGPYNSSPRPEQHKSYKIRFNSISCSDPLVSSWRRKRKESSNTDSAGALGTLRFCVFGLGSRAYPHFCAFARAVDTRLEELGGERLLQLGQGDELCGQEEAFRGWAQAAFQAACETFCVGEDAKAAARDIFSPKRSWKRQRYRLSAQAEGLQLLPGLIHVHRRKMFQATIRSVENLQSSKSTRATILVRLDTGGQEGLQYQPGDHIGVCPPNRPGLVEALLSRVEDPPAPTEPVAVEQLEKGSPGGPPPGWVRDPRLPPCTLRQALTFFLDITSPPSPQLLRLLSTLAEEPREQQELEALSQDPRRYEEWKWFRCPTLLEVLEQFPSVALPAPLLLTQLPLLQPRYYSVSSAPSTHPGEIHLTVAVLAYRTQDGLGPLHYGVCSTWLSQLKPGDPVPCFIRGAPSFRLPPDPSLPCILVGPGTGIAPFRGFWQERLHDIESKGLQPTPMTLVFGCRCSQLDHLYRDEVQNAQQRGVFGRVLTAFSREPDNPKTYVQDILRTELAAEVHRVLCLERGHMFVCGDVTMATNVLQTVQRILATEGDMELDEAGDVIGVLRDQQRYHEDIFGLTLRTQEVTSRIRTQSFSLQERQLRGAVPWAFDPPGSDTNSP
In short: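 HEK293 cells transfected for 4 h at 37 °C with human nNOS (10 μg) or human eNOS (15 μg) plasmid (Fugene 6, 3:1). Cells replated at 5e5 cells/mL and dosed with compound at once; SEITU (100 μM final) as positive control. After 24 h, cells activated with A23187 (83 nM final) for eNOS or ionomycin (30 μM final) for nNOS. NO read 18 h later as nitrite-DAN fluorescence.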

[5] = target: T2, Nitric oxide synthase, inducible (Mus musculus, UniProt P29477); experiment: Inhibition of mouse iNOS expressed in HEK293 cells assessed as inhibition of nitric oxide production after 18 hrs using 2,3-diaminonaphthalene by fluorescence assay; type: cell-based; in short: as §1
T2 sequence (P29477 whole entry): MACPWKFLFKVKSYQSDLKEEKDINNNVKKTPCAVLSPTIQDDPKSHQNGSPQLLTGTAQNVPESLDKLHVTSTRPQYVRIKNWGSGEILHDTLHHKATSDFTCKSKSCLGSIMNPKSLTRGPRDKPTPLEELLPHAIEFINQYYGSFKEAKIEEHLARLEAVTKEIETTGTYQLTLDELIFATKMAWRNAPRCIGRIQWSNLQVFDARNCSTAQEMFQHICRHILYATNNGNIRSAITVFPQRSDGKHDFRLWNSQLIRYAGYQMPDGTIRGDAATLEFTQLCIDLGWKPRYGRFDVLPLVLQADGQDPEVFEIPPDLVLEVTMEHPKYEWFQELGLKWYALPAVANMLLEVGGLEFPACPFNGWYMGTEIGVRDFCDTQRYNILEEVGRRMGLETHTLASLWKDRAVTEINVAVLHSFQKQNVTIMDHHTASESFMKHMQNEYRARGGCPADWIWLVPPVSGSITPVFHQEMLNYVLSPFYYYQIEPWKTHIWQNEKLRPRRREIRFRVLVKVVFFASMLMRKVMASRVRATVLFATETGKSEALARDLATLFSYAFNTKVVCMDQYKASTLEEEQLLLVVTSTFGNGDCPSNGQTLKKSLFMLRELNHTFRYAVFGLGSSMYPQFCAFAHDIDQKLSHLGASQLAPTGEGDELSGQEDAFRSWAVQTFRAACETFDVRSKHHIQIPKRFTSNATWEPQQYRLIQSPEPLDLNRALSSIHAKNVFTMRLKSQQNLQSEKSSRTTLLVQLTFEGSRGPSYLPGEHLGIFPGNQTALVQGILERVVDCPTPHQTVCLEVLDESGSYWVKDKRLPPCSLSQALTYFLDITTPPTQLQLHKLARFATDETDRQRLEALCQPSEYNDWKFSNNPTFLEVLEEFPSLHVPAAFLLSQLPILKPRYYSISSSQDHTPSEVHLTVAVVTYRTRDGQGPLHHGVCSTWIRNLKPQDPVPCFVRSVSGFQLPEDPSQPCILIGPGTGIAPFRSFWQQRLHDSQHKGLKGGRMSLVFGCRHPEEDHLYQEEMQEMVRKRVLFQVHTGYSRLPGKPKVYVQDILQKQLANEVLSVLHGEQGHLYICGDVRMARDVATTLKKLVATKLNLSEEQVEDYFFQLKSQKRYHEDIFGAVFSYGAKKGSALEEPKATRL

Row | Compound | Vd [1] | Cmax [2] | half-life [3] | EC50 [4] | EC50 (Nitric oxide synthase 3) | EC50 [5]
1 | CC(C)Cc1nc2ccccc2n1Cc1cc(=O)[nH]c2c(F)c(F)ccc12 | 1.1 L/kg | 8700 ng/mL | 312 min | 380 nM | > 100 µM | 3100 nM
2 | O=c1cc(Cn2c(C3CCC3)nc3nccnc32)c2ccc(F)c(F)c2[nH]1 | 0.39 L/kg | 15000 ng/mL | 138 min | 91 nM | 16.5 µM | 430 nM
3 | O=c1cc(Cn2c(C3CCC3)nc3nccnc32)c2cccc(F)c2[nH]1 | 0.47 L/kg |  | 186 min | 190 nM | 26 µM | 1300 nM
4 | CC(C)Cc1nc2nccnc2n1Cc1cc(=O)[nH]c2c(F)c(F)ccc12 | 6.8 L/kg |  | 108 min | 88 nM | 39 µM | 440 nM
5 | O=c1cc(Cn2c(C3CC(F)(F)C3)nc3nccnc32)c2cccc(F)c2[nH]1 | 0.67 L/kg | 8800 ng/mL | 138 min | 220 nM | > 100 µM | 3300 nM
